Results published in ChEMBL document CHEMBL1123783, “Synthesis and anticonvulsant activity of analogues of 4-amino-N-(1-phenylethyl)benzamide” (J Med Chem, 1987).
Values joined by “and” are separate entries in the source; they are usually repeats but may differ in a detail not shown here. Equal entries are not always repeated.

Experiments:
Mus musculus [1] = species: Mus musculus; test: Compound was evaluated for anticonvulsant activity against maximal electric shock induced seizures; assay type: functional
Procedure, shortened: (§1)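 Male Carworth Farms number-one mice received the compound ip in 30% polyethylene glycol 400 before maximal electroshock testing, at several dose levels. The median effective dose (ED50) was obtained by the graphical method.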

Mus musculus [2] = test: Compound was evaluated for toxicity by rotarod assay method after 30 minutes at a dose of 100 mg/kg; assay type: organism-based; design: dose 100 mg/kg; conditions: in vivo, 0.5 h
Procedure, shortened: (§2)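 Male Carworth Farms number-one mice received test compound intraperitoneally in 30% polyethylene glycol 400 at 30, 100 and 300 mg/kg, with 600 mg/kg in some cases. Neurological deficit was read at 30 min or 4 h after dosing on a 1-in.-diameter knurled plastic rod turning at 6 rpm. Toxicity was scored as failure to stay on the rod for 1 min.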

Mus musculus [3] = test: Compound was evaluated for anticonvulsant activity against subcutaneous pentylenetetrazole-induced convulsions after 30 minutes; D indicates no activity at 100 mg/kg; assay type: functional, organism-based; design: dose 100 mg/kg
Procedure, shortened: (§3)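 Male Carworth Farms number-one mice were dosed ip in 30% PEG 400, at 30, 100 or 300 mg/kg (sometimes 600 mg/kg). Pentylenetetrazole, 85 mg/kg as a 0.5% solution, was injected subcutaneously in the posterior midline. Protection meant no episode of clonic spasms lasting at least 5 s during a 30-min observation period.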

[4] = Protective index is the ratio of TD50 to ED50; assay type: ADME
Procedure, shortened: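 Protective index was calculated as rotorod TD50 divided by anti-MES ED50. Both were graphical median doses from ip dosing in 30% PEG 400 in male Carworth Farms mice.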

[5] = Compound was evaluated for anticonvulsant activity by rotarod procedure; assay type: ADME, organism-based; conditions: mouse, in vivo
Procedure, shortened: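 Male Carworth Farms mice were dosed ip in 30% PEG 400 and then placed on a knurled plastic rod 1 in. in diameter, rotating at 6 rpm. Neurotoxicity was failure to stay on the rod for 1 min. TD50 was derived graphically.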

Mus musculus [6] = test: Compound was evaluated for anticonvulsant activity against subcutaneous pentylenetetrazole-induced convulsions after 4 hr; D indicates no activity at 100 mg/kg; assay type: functional, organism-based; design: dose 100 mg/kg; procedure, shortened: as §3
Mus musculus [7] = test: Compound was evaluated for anticonvulsant activity against maximal electric shock (MES) induced convulsions after 4 hr at a dose of 100 mg/kg; assay type: functional
Mus musculus [8] = test: Compound was evaluated for toxicity by rotarod assay method after 4 hr at a dose of 100 mg/kg; assay type: organism-based; design: dose 100 mg/kg; conditions: in vivo; procedure, shortened: as §2
Mus musculus [9] = test: Compound was evaluated for anticonvulsant activity against maximal electric shock (MES) induced convulsions after 30 minutes at a dose of 30 mg/kg; assay type: functional
Mus musculus [10] = test: Compound was evaluated for anticonvulsant activity against maximal electric shock (MES) induced convulsions after 30 minutes; C is inactive at 300 mg/kg.; assay type: functional, organism-based; design: dose 300 mg/kg
Mus musculus [11] = test: Compound was evaluated for toxicity by rotarod assay method after 30 minutes; C is inactive at 300 mg/kg.; assay type: organism-based; design: dose 300 mg/kg; conditions: in vivo, 0.5 h; procedure, shortened: as §2
Mus musculus [12] = test: Compound was evaluated for anticonvulsant activity against subcutaneous pentylenetetrazole-induced convulsions after 4 hr; C is inactive at 300 mg/kg.; assay type: functional, organism-based; design: dose 300 mg/kg; procedure, shortened: as §3
Mus musculus [13] = test: Compound was evaluated for toxicity by rotarod assay method after 4 hr; C is inactive at 300 mg/kg.; assay type: organism-based; design: dose 300 mg/kg; conditions: in vivo; procedure, shortened: as §2
Mus musculus [14] = test: Compound was evaluated for anticonvulsant activity against subcutaneous pentylenetetrazole-induced convulsions after 30 minutes;C is inactive at 300 mg/kg.; assay type: functional, organism-based; design: dose 300 mg/kg; procedure, shortened: as §3
Mus musculus [15] = test: Compound was evaluated for anticonvulsant activity against maximal electric shock (MES) induced convulsions after 4 hr; C is inactive at 300 mg/kg.; assay type: functional, organism-based; design: dose 300 mg/kg
Mus musculus [16] = test: Compound was evaluated for anticonvulsant activity against subcutaneous pentylenetetrazole-induced convulsions after 30 minutes; E indicates no activity at 30 mg/kg.; assay type: functional, organism-based; design: dose 30 mg/kg; procedure, shortened: as §3
Mus musculus [17] = test: Compound was evaluated for anticonvulsant activity against maximal electric shock (MES) induced convulsions after 4 hr; E indicates no activity at 30 mg/kg.; assay type: functional, organism-based; design: dose 30 mg/kg
Mus musculus [18] = test: Compound was evaluated for toxicity by rotarod assay method after 30 minutes at a dose of 600 mg/kg; assay type: organism-based; design: dose 600 mg/kg; conditions: in vivo, 0.5 h; procedure, shortened: as §2
Mus musculus [19] = test: Compound was evaluated for anticonvulsant activity against maximal electric shock (MES) induced convulsions after 30 minutes at a dose of 300 mg/kg; assay type: functional
Mus musculus [20] = test: Compound was evaluated for toxicity by rotarod assay method after 4 hr; E indicates no activity at 30 mg/kg.; assay type: organism-based; design: dose 30 mg/kg; conditions: in vivo; procedure, shortened: as §2
Mus musculus [21] = test: Compound was evaluated for anticonvulsant activity against subcutaneous pentylenetetrazole-induced convulsions after 4 hr; E indicates no activity at 30 mg/kg.; assay type: functional, organism-based; design: dose 30 mg/kg; procedure, shortened: as §3
[22] = Lethal dose was evaluated in mice; assay type: toxicity, organism-based; conditions: mouse, in vivo
Mus musculus [23] = species: Mus musculus; test: Hypnotic dose was evaluated in mice; assay type: functional
Mus musculus [24] = test: Compound was evaluated for toxicity by rotarod assay method after 30 minutes;C is inactive at 300 mg/kg.; assay type: organism-based; design: dose 300 mg/kg; conditions: in vivo, 0.5 h; procedure, shortened: as §2
Mus musculus [25] = test: Compound was evaluated for anticonvulsant activity against maximal electric shock (MES) induced convulsions after 30 minutes;C is inactive at 300 mg/kg.; assay type: functional, organism-based; design: dose 300 mg/kg
Mus musculus [26] = test: Compound was evaluated for anticonvulsant activity against maximal electric shock (MES) induced convulsions after 4 hr; C indicates no activity at 300 mg/kg.; assay type: functional, organism-based; design: dose 300 mg/kg
Mus musculus [27] = test: Compound was evaluated for toxicity by rotarod assay method after 4 hr; C indicates no activity at 300 mg/kg.; assay type: organism-based; design: dose 300 mg/kg; conditions: in vivo; procedure, shortened: as §2
Mus musculus [28] = test: Compound was evaluated for anticonvulsant activity against subcutaneous pentylenetetrazole-induced convulsions after 4 hr at a dose of 100 mg/kg; assay type: functional; procedure, shortened: as §3
Mus musculus [29] = test: Compound was evaluated for anticonvulsant activity against subcutaneous pentylenetetrazole-induced convulsions after 30 minutes; C indicates no activity at 300 mg/kg.; assay type: functional, organism-based; design: dose 300 mg/kg; procedure, shortened: as §3
Mus musculus [30] = test: Compound was evaluated for anticonvulsant activity against maximal electric shock (MES) induced convulsions after 30 minutes; C indicates no activity at 300 mg/kg.; assay type: functional, organism-based; design: dose 300 mg/kg
Mus musculus [31] = test: Compound was evaluated for toxicity by rotarod assay method after 30 minutes; C indicates no activity at 300 mg/kg.; assay type: organism-based; design: dose 300 mg/kg; conditions: in vivo, 0.5 h; procedure, shortened: as §2
Mus musculus [32] = species: Mus musculus; test: Compound was evaluated for anticonvulsant activity against maximal electroshock seizures; assay type: functional; procedure, shortened: as §1
Mus musculus [33] = test: Compound was evaluated for anticonvulsant activity against subcutaneous pentylenetetrazole-induced convulsions after 4 hr; C indicates no activity at 300 mg/kg.; assay type: functional, organism-based; design: dose 300 mg/kg; procedure, shortened: as §3
Mus musculus [34] = test: Compound was evaluated for anticonvulsant activity against maximal electric shock (MES) induced convulsions after 4 hr at a dose of 300 mg/kg; assay type: functional
Mus musculus [35] = test: Compound was evaluated for toxicity by rotarod assay method after 4 hr at a dose of 300 mg/kg; assay type: organism-based; design: dose 300 mg/kg; conditions: in vivo; procedure, shortened: as §2
Mus musculus [36] = test: Compound was evaluated for anticonvulsant activity against subcutaneous pentylenetetrazole-induced convulsions after 30 minutes;C indicates no activity at 300 mg/kg.; assay type: functional, organism-based; design: dose 300 mg/kg; procedure, shortened: as §3

CNCc1ccc(C(=O)NC(C)c2ccccc2)cc1 (centres undefined)
ED50 (Mus musculus [1]): 13.5 mg/kg
Toxicity (Mus musculus [2]): 3
Activity (Mus musculus [3]): No activity at 100 mg/kg
selectivity ratio ([4]; read-out: Protective index): 1.66
TD50 [5]: 22.4 mg/kg
Activity (Mus musculus [6]): No activity at 100 mg/kg
Activity (Mus musculus [7]): 3
Toxicity (Mus musculus [8]): 3
Activity (Mus musculus [9]): 4

CCOC(=O)Nc1ccc(C(=O)NC(C)c2ccccc2)cc1 (centres undefined)
Activity (Mus musculus [10]): No activity at 300 mg/kg
Toxicity (Mus musculus [11]): No activity at 300 mg/kg
Activity (Mus musculus [12]): No activity at 300 mg/kg
Toxicity (Mus musculus [13]): No activity at 300 mg/kg
Activity (Mus musculus [14]): No activity at 300 mg/kg
Activity (Mus musculus [15]): No activity at 300 mg/kg

CC(NCc1ccccc1N)c1ccccc1 (centres undefined)
Activity (Mus musculus [16]): No activity at 30 mg/kg
Activity (Mus musculus [17]): No activity at 30 mg/kg
Toxicity (Mus musculus [18]): 1
Activity (Mus musculus [19]): 2
Toxicity (Mus musculus [20]): No activity at 30 mg/kg
Activity (Mus musculus [21]): No activity at 30 mg/kg

CC(NC(=O)c1ccc(N)cc1)c1ccccc1 (centres undefined)
LD50 [22]: 718 mg/kg
Protective index [4]: 9.5 and 4.1
HD50 (Mus musculus [23]): 461.76 mg/kg

CC(NC(=O)c1ccccc1)c1ccccc1 (centres undefined)
Activity (Mus musculus [12]): No activity at 300 mg/kg
Toxicity (Mus musculus [24]): No activity at 300 mg/kg
Toxicity (Mus musculus [13]): No activity at 300 mg/kg
Activity (Mus musculus [14]): No activity at 300 mg/kg
Activity (Mus musculus [25]): No activity at 300 mg/kg
Activity (Mus musculus [15]): No activity at 300 mg/kg

COc1ccc(C(C)NC(=O)c2ccc(N)cc2)cc1 (centres undefined)
Activity (Mus musculus [26]): No activity at 300 mg/kg
Toxicity (Mus musculus [27]): No activity at 300 mg/kg
Activity (Mus musculus [28]): 3
Activity (Mus musculus [29]): No activity at 300 mg/kg
Activity (Mus musculus [30]): No activity at 300 mg/kg
Toxicity (Mus musculus [31]): No activity at 300 mg/kg

CN(C)c1ccc(C(=O)NCc2ccccc2)cc1
Toxicity (Mus musculus [27]): No activity at 300 mg/kg
ED50 (Mus musculus [32]): 233 mg/kg
Activity (Mus musculus [33]): No activity at 300 mg/kg
Activity (Mus musculus [29]): No activity at 300 mg/kg
Activity (Mus musculus [34]): 2
Activity (Mus musculus [30]): No activity at 300 mg/kg
Toxicity (Mus musculus [31]): No activity at 300 mg/kg

CC(NC(=O)c1ccc(N)cc1)c1ccc(F)cc1 (centres undefined)
Activity (Mus musculus [33]): No activity at 300 mg/kg
Toxicity (Mus musculus [35]): 2
Activity (Mus musculus [19]): 2
Activity (Mus musculus [7]): 3
Activity (Mus musculus [36]): No activity at 300 mg/kg
Toxicity (Mus musculus [31]): No activity at 300 mg/kg
